High-throughput results deposited in PubChem BioAssay by several laboratories.
In the library only some 9.6% were active in any assay of this set; here they are far more common.
MT stabilize HCS – microtubule stabilizers in HeLa cells. HeLa tubulin immunostaining HCS, 24 h; share of cells brighter than vehicle mean+2SD. % tubulin-high responders, % at 10 µM. 0.83% of 200,000 active. AID 2205;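 active = plate Z-score above 3 for both tubulin-high and condensed-nucleus cell shares, with cell loss under 80%, at 10 µM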;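 note: anti alpha tubulin signal scored within the nucleus-defined area of each cell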
APP transl inh – APP translation inhibition; SH-SY5Y APP 5'UTR-luciferase reporter, luminescence; inhibition, % at 2 µM; 0.82% of 190,000 active; AID 1285;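 active = inhibition above a set limit, derived from the sample mean plus 3 SD, cut at about 45% in these data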
BaF3 tox – reduces parental Ba/F3 cell viability, JAK2V617F counter-screen. 1.1% of 220,000 active. CellTiter-Glo ATP luminescence. inhibition, % at 5.6 µM;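 active = inhibition above a per-campaign cutoff, the mean inhibition of all tested compounds plus 3 SD, cut at about 27% in these data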
Ba/F3 V617F tox – lowers viability of Ba/F3 cells expressing EpoR and JAK2V617F; ATP luminescence; inhibition, % at 5.6 µM; 1.1% of 220,000 active;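 active = inhibition above the campaign mean plus 3 SD over all tested compounds, cut at about 24% in these data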;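 note: cytokine-independent growth of Ba/F3 cells driven by EpoR plus mutant JAK2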
Lmaj promast – Leishmania major promastigote growth inhibition; Leishmania major promastigotes, resazurin fluorescence viability; inhibition, % at 10 µM; 9% of 200,000 active; AID 1063; in the data active = inhibition above about 50%;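 note: promastigotes grown with compound for 44 hours at 28 °C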
bCat nuc transl – beta-catenin nuclear translocation modulation; 0.3% of 190,000 active; HeLa beta-catenin nuclear translocation, immunofluorescence imaging; nuclear translocation activity, % at 5 µM;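 active = nuclear translocation activity above 50% at 5 µM, with a well cell count of 50 or more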;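 note: per-cell ratio of nuclear to cytoplasmic median beta-catenin stain intensity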
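Test system: HeLa cells, endogenous beta-catenin; Compound: single 5 µM dose plus 0.02–20 µM confirmation series; Times: compound exposure 24 h at 37°C; Signal: fluorescence imaging of beta-catenin antibody stain plus DAPI; Read-out: % activation, nuclear-to-cytoplasmic median beta-catenin signal ratio per cell.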
L major 1uM – blocks Leishmania major promastigote growth at 1 uM, repeat screen. shares compounds with Lmaj promast. L. major promastigote growth, resazurin fluorescence, 48 h. inhibition, % at 1 µM. 13% of 1,100 active;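 active = inhibition above about 50% in both repeat tests, limit read from the data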
Hits are given with their value; i = inactive; nt = no result shown; ! = not confirmed by another sample.

SMILES	MT stabilize HCS	APP transl inh	BaF3 tox	Ba/F3 V617F tox	Lmaj promast	bCat nuc transl	L major 1uM
Cc1ccc(NC(=O)C2CCN(S(=O)(=O)c3c(C)noc3/C=C/c3ccco3)CC2)nc1	i	i	i	i	i	nt	nt
CN(C)S(=O)(=O)N1CCN(c2ccc([N+](=O)[O-])c(N3CCCCC3)c2)CC1	i	i	i	i	i	i	nt
O=c1[nH]c(/C=C/c2cccc3ccccc23)nc2ccccc12	i	i	i	i	i	i	nt
CCOc1ccc(Cn2c3ccc(OC)cc3c3nc4ccccc4nc32)cc1	i	i	i	i	54.1	i	i
CCS(=O)(=O)c1nnnn1-c1ccccc1S(C)(=O)=O	i	i	i	i	53.6	i	i
COCCNC(=O)c1ccc2c(c1)nc(C)n2-c1cc(OC)c(OC)c(OC)c1	i	i	i	i	i	i	nt
Cc1ccc([N+](=O)[O-])cc1N=Nc1c(-c2ccc([N+](=O)[O-])cc2)[nH]n(C(N)=S)c1=O	i	i	i	i	88.1	i	i
CN1C2=NCCN2C(=O)c2cc(Cl)ccc21	nt	nt	i	i	nt	i	nt
Cc1ccc2nc(SCC(=O)c3ccc(Cl)s3)[nH]c2c1	i	i	i	i	i	i	nt
CC1CCCC(C)N1C(=O)C1CCCCC1 (configuration not stated)	i	i	i	i	i	i	nt
CC(=O)c1ccccc1OC(=O)c1ccc([N+](=O)[O-])o1	nt	nt	i	i	nt	i	nt
CCN(CC)c1ccc(/C=N/OCC(=O)N2CCCc3ccccc32)cc1	i	i	i	i	i	i	nt
OCCNc1nc(-c2cccnc2)nc2ccccc12	i	i	i	i	i	i	nt
C=CCOc1c(CNc2ccc(S(N)(=O)=O)cc2)cccc1OC	i	i	i	i	i	i	nt
CSc1nc(C)c2c(c1C#N)CCCC2	i	i	i	i	62.5	i	i
Cc1cccc2cc(CN(CC3CCCO3)C(=O)c3ccco3)c(=O)[nH]c12 (configuration not stated)	i	i	i	i	i	i	nt
O=[N+]([O-])c1cc(-c2nnc(C34CC5CC(CC(C5)C3)C4)o2)cc([N+](=O)[O-])c1	i	i	i	i	99.8	i	96.3
Cc1ccc(-c2nc3ncccc3o2)cc1NC(=O)c1ccccc1	nt	nt	i	i	nt	i	nt
COCCn1nnnc1C(c1ccccc1)N1CCN(Cc2ccc3c(c2)OCO3)CC1 (configuration not stated)	i	i	i	i	i	i	nt
Cc1ccc(-c2csc3ncnc(Sc4nnc(CN5CCCCCC5=O)o4)c23)cc1	18.8	i	i	i	99.4	i	i
Cc1cccc(NC(=O)c2ccc(C(=O)c3ccccc3)o2)c1	i	i	i	i	i	i	nt
COc1cccc(CNc2ccc(C(=O)O)cc2)c1OCc1ccccc1	i	i	i	i	i	i	nt
Cc1cc(C(=O)CSCc2nnc3n(CCC(C)C)c(=O)c4ccccc4n23)c(C)n1C	i	i	i	i	i	nt	nt
CC[C@H](C)C(=O)O[C@H]1CCC=C2C=C[C@H](C)[C@H](CC[C@@H]3C[C@@H](O)CC(=O)O3)[C@H]21	i	i	26.7!	62.2	76.5	i	i
C/C=C/COC(=O)c1[nH]c2c(c1C)C(=O)CC(c1ccc(N(C)C)cc1)C2 (configuration not stated)	i	i	i	i	i	i	nt
SMILES	MT stabilize HCS	APP transl inh	BaF3 tox	Ba/F3 V617F tox	Lmaj promast	bCat nuc transl	L major 1uM
Nc1ccc(-c2nc3ccc(-c4nc5ccccc5o4)cc3[nH]2)cc1	i	i	i	i	75.6	i	i
CC(=O)c1c(C)[nH]c(C(=O)Nc2nc(-c3ccc(Cl)cc3)cs2)c1C	i	i	i	i	i	i	nt
Cc1ccc(S(=O)(=O)c2c(C)nn(-c3ccccc3)c2OC(=O)c2ccc(Br)o2)cc1	i	i	i	i	52.7	nt	i
Cc1ccc(C(O)(COC(=O)C(C)C)COC(=O)C(C)C)c(O)c1	i	i	i	i	60.5	i	i
O=C(c1cc(COc2ccc3ncccc3c2)on1)N1CCC(O)CC1	i	i	i	i	i	i	nt
O=C(CSc1nc(-c2ccc(F)cc2)cs1)NCCN1C(=O)CSC1=O	i	i	i	i	i	i	nt
C=CCn1cccc(/C=C/C(=O)c2ccc(C(C)(C)C)cc2)c1=S	i	i	45.7	i	100.3	i	65.5
O=C1C2C(c3ccccc3)(C(=O)N1c1ccc(Cl)cc1)C2(c1ccccc1)c1ccccc1 (configuration not stated)	i	i	i	i	i	i	nt
Cc1ccsc1C1C=C(c2cccc(Br)c2)Nc2ncnn21 (configuration not stated)	i	i	i	i	i	i	nt
O=[N+]([O-])c1cc(/C=N/O)ccc1Oc1ccccc1Cl	i	i	i	i	i	i	nt
O=C(O)c1ccc(N=NN2CCCCCC2)cc1	i	i	i	i	58.7	i	i
CCOC(=O)c1nc2cc3n(c(C)c-2c1C)C(C)C(C)=C3C (configuration not stated)	i	i	i	i	66.5	i	i
NC(=S)Nn1c(CCC(=O)O)ccc1-c1ccccc1	i	i	i	i	65.9	i	i
CNc1ccccc1C(C)(C)c1cc(-c2cccc(Br)c2)no1	i	i	76.5	62.4	99.3	i	87.9
C/C(=N\Nc1c([N+](=O)[O-])c(C)nn1C)c1ccc(F)cc1F	nt	i	i	i	i	i	nt
Cc1sc2ccccc2[n+]1CCC(C)S(=O)(=O)[O-] (configuration not stated)	i	i	i	i	i	nt	nt
CCOC(=O)COc1ccc2nsnc2c1	i	i	i	i	i	i	nt
Cc1nc2cc(N3CCCCC3)c(NC(=O)c3ccncc3)cc2c(=O)n1Cc1ccc(Cl)cc1	i	nt	i	i	i	nt	nt
CCOC(=O)N1CCN(C(=O)c2ccc3c(c2)sc2nc(-c4ccccc4)cn23)CC1	i	i	i	i	58.4	i	i
CCOC(=O)c1c(C)[nH]c(N=Nc2ccccc2C)c1C	i	i	i	i	72.0	i	i
O=C(CN1CCCCC1)N1CCCc2c1c(=O)oc1ccc(OCc3ccccc3)cc21	i	i	i	i	67.2	i	i
CCSC1=NCCN1C(=O)C(C)(C)Oc1ccc(Cl)cc1	i	i	i	i	64.6	i	i
O=S(=O)(NC(=NCCc1ccc(Cl)cc1)c1ccccc1Cl)c1cccs1	i	i	i	i	99.9	i	i
Cc1ccnn2cc3c(=O)n(C)c(=O)n(C)c3c12	i	i	i	i	i	i	nt
Cc1nnc(N2CCCCC2)c2ccccc12	i	i	i	i	52.5	nt	i
CC(C)C(NS(=O)(=O)c1cccc2nsnc12)C(=O)Nc1nc2ccc(Cl)cc2s1 (configuration not stated)	i	i	i	i	90.1	i	i
O=C(C(Cc1ccccc1)N1C(=O)c2ccccc2C1=O)N1CCc2ccccc21 (configuration not stated)	i	i	i	i	i	i	nt
CCN1CC(=O)Nc2cc(S(=O)(=O)N3CCOCC3)ccc21	i	i	i	i	i	i	nt
O=C(CN1CCN(Cc2ccccc2)CC1)c1ccc(Br)cc1	i	i	i	i	82.2	i	i
